These results are taken from publication PMC4975651 (Molecular cell, 2016).

In this data set the test system is Slug, CD44, EGFR, and VEGFA genes. Type of data set: cell-based, human. The note with it: ectopic expression, ZMYND8-depleted DU145 cells, n = 5. A digest of the protocol:
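DU145 cells were infected with shZMYND8-97 lentivirus, then transfected with control vector, wild-type FLAG-ZMYND8, PHD point mutants (D108A, F109D) or a Bromo mutant (YN/AA). Construct expression was checked by western blot. DU145 cells treated with shLuciferase and transfected with control vector served as the control. CD44, Slug, VEGFA and EGFR expression was measured across 5 replicates.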

B1: FLAG-ZMYND8: ectopically expressed WT FLAG-ZMYND8 (protein, UniProt Q9ULU4 1-1186, looked up)
MYND-type zinc …: MDISTRSKDPGSAERTAQKRKFPSPPHSSNGHSPQDTSTSPIKKKKKPGLLNSNNKEQSELRHGPFYYMKQPLTTDPVDVVPQDGRNDFYCWVCHREGQVLCCELCPRVYHAKCLRLTSEPEGDWFCPECEKITVAECIETQSKAMTMLTIEQLSYLLKFAIQKMKQPGTDAFQKPVPLEQHPDYAEYIFHPMDLCTLEKNAKKKMYGCTEAFLADAKWILHNCIIYNGGNHKLTQIAKVVIKICEHEMNEIEVCPECYLAACQKRDNWFCEPCSNPHPLVWAKLKGFPFWPAKALRDKDGQVDARFFGQHDRAWVPINNCYLMSKEIPFSVKKTKSIFNSAMQEMEVYVENIRRKFGVFNYSPFRTPYTPNSQYQMLLDPTNPSAGTAKIDKQEKVKLNFDMTASPKILMSKPVLSGGTGRRISLSDMPRSPMSTNSSVHTGSDVEQDAEKKATSSHFSASEESMDFLDKSTASPASTKTGQAGSLSGSPKPFSPQLSAPITTKTDKTSTTGSILNLNLDRSKAEMDLKELSESVQQQSTPVPLISPKRQIRSRFQLNLDKTIESCKAQLGINEISEDVYTAVEHSDSEDSEKSDSSDSEYISDDEQKSKNEPEDTEDKEGCQMDKEPSAVKKKPKPTNPVEIKEELKSTSPASEKADPGAVKDKASPEPEKDFSEKAKPSPHPIKDKLKGKDETDSPTVHLGLDSDSESELVIDLGEDHSGREGRKNKKEPKEPSPKQDVVGKTPPSTTVGSHSPPETPVLTRSSAQTSAAGATATTSTSSTVTVTAPAPAATGSPVKKQRPLLPKETAPAVQRVVWNSSSKFQTSSQKWHMQKMQRQQQQQQQQNQQQQPQSSQGTRYQTRQAVKAVQQKEITQSPSTSTITLVTSTQSSPLVTSSGSMSTLVSSVNADLPIATASADVAADIAKYTSKMMDAIKGTMTEIYNDLSKNTTGSTIAEIRRLRIEIEKLQWLHQQELSEMKHNLELTMAEMRQSLEQERDRLIAEVKKQLELEKQQAVDETKKKQWCANCKKEAIFYCCWNTSYCDYPCQQAHWPEHMKSCTQSATAPQQEADAEVNTETLNKSSQGSSSSTQSAPSETASASKEKETSAEKSKESGSTLDLSGSRETPSSILLGSNQGSDHSRSNKSSWSSSDEKRGSTRSDHNTSTSTKSLLPKESRLDTFWD
modifications: FLAG tag
With B1, the “expression levels of Slug, CD44, EGFR, and VEGFA genes” value is recorded as “significantly downregulated”.
